Diaph act CS – activates diaphorase or chemically reduces, flagging diaphorase assay artifacts | Diaphorase/resazurin coupled assay, resorufin fluorescence, 16 min; hits give high values; 1 = vehicle wells, 0 = NADH-free wells | activation factor at 20 µM | 0.005% of 190,000 active | AID 1229;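 active = diaphorase activity raised at least twofold by the compound at 20 µM; inactive = activation factor below 2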
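Material: purified diaphorase enzyme from Clostridium kluyveri / Medium: HEPES pH 7.4 buffer with MgCl2 and Tween 20 / Schedule: enzyme reaction of 16 min at room temperature / Measured by: resorufin fluorescence, excitation 544 nm, emission 590 nm / Evaluation: rise in resorufin formation, marking diaphorase activation or chemical reduction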
WT yeast gro inh – growth inhibition of WT yeast, mitochondrial fusion screen. mitochondrial fusion phenotypic screen, WT strain. inhibition, % at 10 µM. 2.1% of 190,000 active. AID 1362; in the data active = inhibition above about 58%; tested in S. cerevisiae
L major viab – Leishmania major promastigote growth inhibition; 9% of 200,000 active; Leishmania major promastigotes, resazurin fluorescence viability; inhibition, % at 10 µM; AID 1063;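 note: promastigotes grown with compound for 44 hours at 28 °C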
Diaph inh CS – inhibits diaphorase or chemically oxidizes, flagging diaphorase assay artifacts; diaphorase resazurin-to-resorufin fluorescence, NADH, 16 min; bacterial (C. kluyveri) enzyme, not human; inhibition, % at 20 µM; 0.69% of 190,000 active; AID 1217;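 active = primary screen inhibition at 20 µM above a set limit, cut at about 50% in these data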;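 note: plate controls were DMSO with full reaction for no effect and wells lacking NADH for full effect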
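Assay system – diaphorase enzyme from Clostridium kluyveri · Amount – diaphorase 0.14 U/mL (working solution) · Times – reaction incubation of 16 min at room temperature · Controls – No-NADH positive control and DMSO neutral control · Signal – resorufin fluorescence 544/590 nm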
G6PDH counter – inhibits Leuconostoc G6PDH, flagging false hits in G6PDH-based assays | Purified L. mesenteroides G6PDH, diaphorase/resazurin coupled fluorescence, 45 min | 0.12% of 200,000 active | inhibition, % at 5 µM
Numbers without * were called inactive. Compounds with a hit are over-represented: about 11% of the library has one in this group of screens. Cut-off read from the data, not from the text of the source, unless noted: active = inhibition above about 50%; inactive = the rest.

SMILES	Diaph act CS	WT yeast gro inh	L major viab	Diaph inh CS	G6PDH counter
COC(=O)C1=C(Nc2ccc(C)cc2)C=C(C)C(C(=O)OC)C1c1ccc(OC)cc1 (stereo not drawn)	0.8	70*	37	21	12
COc1ccc(-n2ccc(=O)c3c2CCCC3=O)cc1	0.8	0	1	20	8
C=CCN1C(=O)/C(=C2/C(=O)N(CC(=O)O)c3ccccc32)S/C1=N/c1nccs1	0.7	13	3	31	-3
O=C(CSc1nc2ccccc2o1)Nc1nc(-c2ccccc2)cs1	0.8	63*	-7	24	13
CN(C)CCNC(=O)/C(=C/c1ccc(-c2ccc(Cl)cc2Cl)o1)NC(=O)c1ccccc1	1.3	53	100*	-28	-2
CCOC(=O)c1cc(-c2cccnc2)nn1-c1ccccc1C	1.1	-9	-2	-7	0
CCOC(=O)CNS(=O)(=O)c1ccc(C)cc1	0.9	-7	-4	6	0
CCCCSCc1nc2ccccn2c1Br	0.8	8	15	15	4
CNC(=S)N(CCc1c(C)[nH]c2ccc(Cl)cc12)Cc1cccs1	0.8	78	43	21	-8
O=C(Cc1ccc([N+](=O)[O-])cc1)N1CCCCCC1	1.1	-8	-7	-6	1
O=C(CN1CCCC1)Nc1ccc2c(c1)CCC2	0.9	-19	-1	14	4
COc1ccc(N=c2oc3c(OC)cccc3cc2C(=O)NCc2ccco2)cc1OC	1	-37	-2	2	1
c1ccc(Cn2nnnc2C(c2cccs2)N2CCc3ccccc3C2)cc1 (stereo not drawn)	0.9	41	51*	12	-1
CCOc1ccc2nc(NC(=O)c3ccoc3C)sc2c1	0.9	79*	42	11	10
CC1CCN(CCOc2ccc(OCc3ccccc3)cc2)CC1	1	15	99*	0	7
O=C(Cn1ncc(Cl)c(Cl)c1=O)N1CCN(S(=O)(=O)c2ccc3ccccc3c2)CC1	0.7	-19	99*	30	-18
CC1=CC(=O)C=C(C)C1=NOC(=O)c1cccc([N+](=O)[O-])c1	0.8	6	84*	16	2
Cc1cc(=O)n(C)c(=O)n1CCCCCCOc1cccc([N+](=O)[O-])c1	0.9	-15	23	6	6
CCCC(=O)NC(c1cccs1)c1cc(Cl)c2cccnc2c1O (stereo not drawn)	0.7	0	99*	34	22
COc1cc(CNn2nnnc2N)cc(Br)c1OCc1c(Cl)cccc1Cl	0.8	2	94*	20	-3
CCCC(=O)Nc1nc(C)c(-c2csc(Nc3ccccc3OC)n2)s1	0.8	10	59*	17	-3
COc1ccc(C(C(=O)NC2CCCCC2)N(C(=O)CCl)c2cccc(Cl)c2)cc1 (stereo not drawn)	1	-24	100*	2	12
COc1ccc(/C=N/NC(=O)C2CCN(c3ncc(C(F)(F)F)cc3Cl)CC2)cc1	1	39	-3	0	3
O=C(NCCCn1ccnc1)c1nn2c(C(F)(F)F)cc(-c3ccccc3)nc2c1Cl	1	-4	29	2	2
O=C(N/N=C/c1ccc([N+](=O)[O-])o1)c1cn(-c2ccccc2)nc1-c1ccc(Cl)cc1	0.8	0	76*	16	1
SMILES	Diaph act CS	WT yeast gro inh	L major viab	Diaph inh CS	G6PDH counter
O=C(N/N=C/c1ccc(O)c(O)c1)c1ccc(CSc2cccc3cccnc23)cc1	0.7	-3	-5	33	1
Cc1cc(C)c(C#N)c(Sc2ccc(N)cc2)n1	0.9	-7	31	14	1
O=P(c1ccccc1)(c1ccccc1)c1nc(-c2ccccc2)oc1NCc1ccccc1	0.9	26	28	10	2
CCOc1ccccc1/C=N/OCC(=O)NCc1ccc(F)cc1	0.9	-11	-1	10	2
CN(C)CCN=Cc1c(O)n(Cc2ccc3c(c2)OCO3)c(=O)c2ccccc12	0.9	-12	74*	6	0
CCNc1nc2nonc2nc1NCC	0.9	8	-6	11	-1
CCOc1ccccc1N(CC(=O)Nc1ccccc1C(=O)O)S(C)(=O)=O	0.9	13	-5	8	-18
Cc1nnc(NC(=O)c2ccccc2Oc2ccccc2)s1	1.1	3	-2	-7	0

From PubChem
